Tests used:
[1] = system: PANC-1; assay: MTT proliferation assay, PANC-1 cells; format: cell-based; settings: Homo sapiens, PANC-1, 24 h; for IC20: read-out: Approx. IC20; for IC50: read-out: Approx. IC50
Method in brief: (§1)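 Cells were seeded at 4 × 10^3/well in 96-well plates and dosed 24 h later with graded concentrations of test compound for 24 h, with DMSO solvent control. Proliferation was read by modified MTT assay and approximate IC20/IC50 reported; triplicates, three independent experiments. Culture media, all at 37°C/5% CO2, were: BxPC-3 and Capan-2 RPMI/10% FBS; MIA PaCa-2 high-glucose DMEM/10% FBS/5% horse serum; PANC-1 DMEM/10% FBS; HPNE HPNE base medium/5% FBS/EGF.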

[2] = system: MIA PaCa-2; assay: MTT proliferation assay, MIA PaCa-2 cells; format: cell-based; settings: Homo sapiens, MIA PaCa-2, 24 h; for IC20: read-out: Approx. IC20; for IC50: read-out: Approx. IC50
Method in brief: as §1

[3] = system: Capan-2; assay: MTT proliferation assay, Capan-2 cells; format: cell-based; settings: Homo sapiens, Capan-2, 24 h; for IC20: read-out: Approx. IC20; for IC50: read-out: Approx. IC50
Method in brief: as §1

[4] = system: HPNE; assay: MTT proliferation assay, HPNE cells; format: cell-based; settings: Homo sapiens, 24 h; for IC20: read-out: Approx. IC20; for IC50: read-out: Approx. IC50
Method in brief: as §1

[5] = system: BxPC-3; assay: MTT proliferation assay, BxPC-3 cells; format: cell-based; settings: Homo sapiens, BXPC-3, 24 h; for IC20: read-out: Approx. IC20; for IC50: read-out: Approx. IC50
Method in brief: as §1

[6] = system: GEM-resistant BxPC-3 (GRB) cells; assay: Proliferation assay, GEM-resistant BxPC-3; format: cell-based, human; settings: 24h
[7] = system: Capan-2; assay: Annexin V apoptosis assay, Capan-2; format: cell-based, human; settings: 24h, Nx 50 μg/mL, GEM 0.5 μM, alone or in combination
[8] = system: phospho-p65 (pp65); assay: Immunoblot analysis of pp65; format: cell-based, human; settings: MIA PaCa-2; 24h; GEM 0.5 μM alone or with Nx 20 μg/mL
[9] = system: GEM-resistant Capan-2 (GRC) cells; assay: Proliferation assay, GEM-resistant Capan-2; format: cell-based, human; settings: 24h
Method in brief: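 The resistant Capan-2 line was derived by stepwise nucleoside drug exposure: 5 μM for 4 days, 5 μM for 1 week, 7.5 μM for 1 week, each followed by drug-free recovery, then 10 μM for 4 months. It was kept in RPMI/10% FBS plus drug. Resistant and parental cells were treated with graded doses for 24 h, and proliferation was read by MTT; triplicates, three independent experiments.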

[10] = system: p105; assay: Immunoblot analysis of p105; format: cell-based, human; settings: MIA PaCa-2; 24h; GEM 0.5 μM alone or with Nx 20 μg/mL
Method in brief: (§2)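 MIA PaCa-2 cells were exposed for 24 h to medium alone, test extract (20 μg/mL), nucleoside drug (0.5 μM), or both. They were lysed in 2x SDS buffer with protease and phosphatase inhibitors, run on 10% SDS-PAGE and transferred to nitrocellulose. Blocking was 1 h at RT in 5% milk or 5% BSA/TBST, primary antibody 2 h at RT, then HRP secondary 1 h. Detection was ECL; blots are representative of three independent experiments.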

[11] = system: p50; assay: Immunoblot analysis of p50; format: cell-based, human; settings: MIA PaCa-2; 24h; GEM 0.5 μM alone or with Nx 20 μg/mL
Method in brief: as §2

Structure (SMILES): CCCCC[N+]12CCc3cc4c(cc3C1Cc1ccc(OC)c(OC)c1C2)OCO4.[Cl-] (centres unmarked) [Ber 2-4, 9,10-dimethoxy-7-pentyl-5,6,7,8,13,13a-hexahydro-[1,3]dioxolo[4,5-g]isoquinolino[3,2-a]isoquinolin-7-ium chloride]
- IC20 [1]: ~1 µg/mL
- IC50 [1]: ~5 µg/mL
- IC20 [2]: ~10 µg/mL
- IC50 [2]: ~30 µg/mL
- IC20 [3]: ~5 µg/mL
- IC50 [3]: ~75 µg/mL
- IC20 [4]: ~25 µg/mL
- IC50 [4]: ~75 µg/mL
- IC20 [5]: ~5 µg/mL
- IC50 [5]: ~25 µg/mL

Structure (SMILES): COc1ccc2c(c1OC)C[N+]1(Cc3ccc(Br)cc3)CCc3cc4c(cc3C1C2)OCO4.[Br-] (centres unmarked) [Ber 2-8, 7-(4-bromobenzyl)-9,10-dimethoxy-5,6,7,8,13,13a-hexahydro-[1,3]dioxolo[4,5-g]isoquinolino[3,2-a]isoquinolin-7-ium bromide]
- IC20 [1]: ~5 µg/mL
- IC50 [1]: ~50 µg/mL
- IC20 [2]: ~5 µg/mL
- IC50 [2]: ~20 µg/mL
- IC20 [4]: ~25 µg/mL
- IC50 [4]: ~50 µg/mL

Structure (SMILES): COc1ccc2cc3[n+](cc2c1OC)CCc1cc2c(cc1-3)OCO2 [Berberine]
- IC20 [1]: ~2.5 µg/mL
- IC50 [1]: ~50 µg/mL
- IC20 [2]: ~5 µg/mL
- IC50 [2]: ~25 µg/mL
- IC20 [3]: ~5 µg/mL
- IC50 [3]: ~75 µg/mL
- IC20 [4]: ~5 µg/mL
- IC50 [4]: ~75 µg/mL
- IC20 [5]: ~5 µg/mL
- IC50 [5]: ~25 µg/mL

Structure (SMILES): Nc1ccn([C@@H]2O[C@H](CO)[C@@H](O)C2(F)F)c(=O)n1 [GEM, gemcitabine]
- proliferation of GRB cells compared to WT parental BxPC-3 [6]: significantly higher level of tolerance
- apoptosis induction (Annexin V) [7]: did not observe Annexin positive cells
- levels of pp65 [8]: induced
- proliferation of GRC cells compared to WT parental Capan-2 [9]: significantly higher level of tolerance
- levels of p105 [10]: induced
- levels of p50 [11]: induced

Source: paper PMC5800424 (Molecular carcinogenesis, 2016)
